Test results reported in ChEMBL document CHEMBL3352688, “Synthesis and anti-inflammatory and pro-resolving activities of 22-OH-PD1, a monohydroxylated metabolite of protectin D1” (2014).
The source made the active and inactive calls. The calls are words filed in the database; no cut-off is given here.

Key:
Mus musculus [1] = experiment: Anti-inflammatory activity in FVB mouse with zymosan-induced sterile peritonitis assessed as reduction in PMN infiltration in peritoneal inflammatory exudates at 10 ng, ip measured at 4 hrs dosed 10 mins before zymosan challenge by light microscopy and flow cytometry; format: functional
Procedure, shortened: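 Male FVB mice, 6–8 weeks old, were dosed i.p. with 10 ng in saline with 0.1% EtOH, then zymosan 1 mg/mouse i.p. 10 min later. Peritoneal lavage was collected at 4 h in PBS without Ca/Mg. Leukocytes were enumerated by light microscopy and flow cytometry. Mean ± SEM, n = 4 mice per treatment.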

Mus musculus [2] = experiment: Anti-inflammatory activity in FVB mouse with zymosan-induced sterile peritonitis assessed as reduction in PGD2 in peritoneal inflammatory exudates at 10 ng, ip dosed 10 mins before zymosan challenge by LC-MS/MS based targeted lipid mediator metabololipidomics; format: functional
Procedure, shortened: (§1)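 Male FVB mice, 6–8 weeks old, received 10 ng i.p. in saline with 0.1% EtOH as vehicle, then zymosan 1 mg/mouse i.p. 10 min later. Peritoneal lavage was taken at 4 h in PBS without Ca/Mg. Eicosanoids were measured by LC/MS-MS after solid-phase extraction, identified with at least six diagnostic ions and quantified against linear calibration curves. Mean ± SEM, n = 4 mice per group.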

Mus musculus [3] = experiment: Anti-inflammatory activity in FVB mouse with zymosan-induced sterile peritonitis assessed as reduction in PGF2alpha in peritoneal inflammatory exudates at 10 ng, ip dosed 10 mins before zymosan challenge by LC-MS/MS based targeted lipid mediator metabololipidomics; format: functional; procedure, shortened: as §1
Mus musculus [4] = experiment: Anti-inflammatory activity in FVB mouse with zymosan-induced sterile peritonitis assessed as reduction in TXB2 in peritoneal inflammatory exudates at 10 ng, ip dosed 10 mins before zymosan challenge by LC-MS/MS based targeted lipid mediator metabololipidomics; format: functional; procedure, shortened: as §1
Homo sapiens [5] = species: Homo sapiens; experiment: Inhibition of LTB4-induced cell adhesion to fibronectin in human primary PMN at 0.1 to 10 nM pre-incubated for 10 mins followed by LTB4 stimulation by flow cytometry; format: functional; details: in the assay text read “flow chamber assay with microscopy” for “flow cytometry”
Procedure, shortened: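 Purified human PMN were pretreated 10 min at room temperature, then stimulated with 10 nM LTB4 for 10 min at room temperature. Cells at 1 × 10^6/mL were perfused over fibronectin-coated chambers at 0.5 mL/min for 5 min. Adherent cells were counted in six random fields by imaging. Three independent experiments; paired t test versus vehicle.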

[6] = Inhibition of IL8-induced chemotaxis of human primary PMN at 0.01 to 100 nM pre-incubated for 15 mins followed by IL8 stimulation by PrestoBlue fluorescence assay
[7] = Inhibition of LTB4-induced chemotaxis of human primary PMN at 0.01 to 100 nM pre-incubated for 15 mins followed by LTB4 stimulation by PrestoBlue fluorescence assay
Homo sapiens [8] = species: Homo sapiens; experiment: Inhibition of IL8-induced chemotaxis of human primary PMN at 0.01 to 100 nM pre-incubated for 15 mins followed by IL8 stimulation by PrestoBlue fluorescence assay
Homo sapiens [9] = species: Homo sapiens; experiment: Inhibition of LTB4-induced chemotaxis of human primary PMN at 0.01 to 100 nM pre-incubated for 15 mins followed by LTB4 stimulation by PrestoBlue fluorescence assay

SMILES | inhibition (INH) (Mus musculus [1]) [%] | inhibition (INH) (Mus musculus [2]) [%] | inhibition (INH) (Mus musculus [3]) [%] | inhibition (INH) (Mus musculus [4]) [%] | inhibition (Homo sapiens [5]) | inhibition (INH) [6] [%] | inhibition (INH) [7] [%] | inhibition (Mus musculus [2]) | inhibition (Mus musculus [3]) | inhibition (Mus musculus [4]) | inhibition (Homo sapiens [8]) | inhibition (Homo sapiens [9])
O=C(O)CC/C=C\C/C=C\C[C@@H](O)/C=C/C=C/C=C\[C@@H](O)C/C=C\CCO | 43 | 27 | 43 | 48 | Active | 23 | 19 |  |  |  |  | 
CC/C=C\C[C@H](O)\C=C/C=C/C=C/[C@H](O)C/C=C\C/C=C\CCC(=O)O | 54 |  |  |  | Active |  |  | Active | Active | Active | Active | Active
